This is a sample that favours compounds with a hit; in the whole collection about 1.5% have one here.
NSD2 HMT inh = blocks human histone methyltransferase NSD2; NSD2 peptide methylation, AlphaScreen, 120 min; inhibition, % at 12.5 µM; O96028; 310,000 tested, 0.54% active
Casp6 inh = blocks human caspase-6 cleavage activity; AID 686996; purified caspase-6, Z-VEID-R110 cleavage fluorescence; 350,000 tested, 0.53% active; inhibition, % at 12.5 µM; P55212;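 active = mean inhibition across replicates at least about 35%, with every replicate also reaching that limit, limit read from the data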;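 also: 0% = median of neutral control wells and 100% = no fluorescence left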
Target sequence (P55212 24-179 limits assumed): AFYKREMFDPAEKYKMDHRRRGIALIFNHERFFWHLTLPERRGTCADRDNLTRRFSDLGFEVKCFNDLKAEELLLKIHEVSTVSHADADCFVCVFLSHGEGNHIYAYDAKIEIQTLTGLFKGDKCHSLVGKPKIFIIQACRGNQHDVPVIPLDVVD
Target sequence (P55212 194-293 limits assumed): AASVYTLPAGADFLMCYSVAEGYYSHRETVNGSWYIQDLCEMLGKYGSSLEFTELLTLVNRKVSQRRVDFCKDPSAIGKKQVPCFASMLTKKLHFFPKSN
DNMT1 block = DNMT1 (human) enzyme inhibition | P26358 | 360,000 tested, 0.83% active | inhibition (reported as % activation of signal), % at 10 µM | DNMT1 molecular beacon, Hinp1I cleavage, fluorescence
HCV NS3 hel inh = inhibitors of Hepatitis C virus NS3 helicase | AID 1800 | 290,000 tested, 0.56% active | inhibition, % at 10.9 µM | NS3 helicase DNA unwinding, Cy5 molecular beacon fluorescence;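 active = inhibition above the mean of all tested compounds plus 3 SD, set per campaign, cut at about 35% in these data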;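 also: 0% = DMSO wells and 100% = thioflavine S control wells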
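assay system = NS3 helicase fragment of HCV | buffer or medium = MOPS pH 6.5, MgCl2, DTT, Tween20, BSA | timing = 60 min unwinding reaction at 25 °C after ATP addition | signal = Cy5 beacon fluorescence read at start and 1 h | read-out basis = % inhibition of unwinding | control set = low DMSO, high thioflavine S at 110 µM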
NS3 helicase cf = confirmation of Hepatitis C virus NS3 helicase inhibitors; AID 1943; NS3 helicase DNA unwinding, Cy5 molecular beacon fluorescence; inhibition, % at 10.9 µM; 1,600 tested, 31% active; shares compounds with HCV NS3 hel inh;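 active = inhibition above the mean of all tested compounds plus 3 SD, cutoff set per campaign, cut at about 36% in these data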
FID counter trip = counter-screen for HCV NS3 helicase inhibitors: DNA intercalator displacement; shares compounds with HCV NS3 hel inh; 1,600 tested, 4% active; DNA fluorescent intercalator displacement, fluorescence; inhibition, % at 7.9 µM; in the data active = inhibition above about 37%;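 also: 0% = vehicle and 100% = reference compound; higher means more displacement of ethidium bromide from the DNA hairpin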
* = called active by the depositor. Rule as the data show it, unless noted: active = inhibition above about 50%; inactive = the rest.

What do the screens show for `CC(C)(C)C(=O)C[n+]1ccc(C(N)=O)cc1`?
NSD2 HMT inh: -3; Casp6 inh: -2; DNMT1 block: 8; HCV NS3 hel inh: 47*; NS3 helicase cf: -1; FID counter trip: 2

What do the screens show for `COC(=O)CCCC1=CC2=CC(=O)C(C)(OC(=O)c3cccs3)C(=O)C2=CN1Cc1ccccc1` (stereo not drawn)?
Casp6 inh: 7; DNMT1 block: -16

How did O=C(O)C1Nc2c(O)cc(Cl)c([N+](=O)[O-])c2C2C=CCC12 (stereo not drawn) do in these assays?
Casp6 inh: 98*; DNMT1 block: 89*; HCV NS3 hel inh: 70*; NS3 helicase cf: 79*; FID counter trip: 22

How did C[C@H]1CN([C@@H](C)CO)C(=O)c2cc(NC(=O)NC3CCCCC3)ccc2O[C@H]1CN(C)C(=O)Nc1ccc2c(c1)OCO2 do in these assays?
Casp6 inh: -4

How did COc1ccc2c3c([nH]c2c1)[C@@H](CO)N(C(=O)c1ccccn1)CC31CN(C(=O)C2CC2)C1 do in these assays?
Casp6 inh: 1

What do the screens show for `O=C1NN(c2ccc(Br)cc2)C(=O)/C1=C\c1ccc(O)cc1O`?
Casp6 inh: 14; DNMT1 block: 6; HCV NS3 hel inh: 39*; NS3 helicase cf: 58*; FID counter trip: 17

What do the screens show for `COc1cc(C=NNc2ccccc2)ccc1OC(=O)c1ccccc1`?
NSD2 HMT inh: 0; Casp6 inh: 0; DNMT1 block: -13

What do the screens show for `C[C@H](O)C#Cc1cnc2c(c1)C(=O)N([C@@H](C)CO)C[C@@H](C)[C@@H](CN(C)C(=O)Nc1ccc(F)cc1)O2`?
Casp6 inh: 1

How did CN(C)S(=O)(=O)c1cccc(NC(=O)c2cc([N+](=O)[O-])ccc2N2CCCCC2)c1 do in these assays?
NSD2 HMT inh: 0; Casp6 inh: 2; DNMT1 block: -2

Results for Cc1c(C#N)c(N)nc2c3c(sc12)NC(=O)CC3c1ccccc1 (stereo not drawn) ?
NSD2 HMT inh: 65*; DNMT1 block: -9; HCV NS3 hel inh: 15

What do the screens show for `COc1cc(/C=C2/C(=O)NN(c3ccc(C)c(Cl)c3)C2=O)cc([N+](=O)[O-])c1O`?
NSD2 HMT inh: 22; Casp6 inh: 24; DNMT1 block: 39; HCV NS3 hel inh: 37*; NS3 helicase cf: 68*; FID counter trip: -2

What do the screens show for `S=C(NCc1ccccc1)Nc1cccc2cnccc12`?
NSD2 HMT inh: 0; Casp6 inh: 1; DNMT1 block: -12; HCV NS3 hel inh: 0

What do the screens show for `COc1ccc(C(=O)Nc2ccc(NC(=O)CSc3nnc(-c4ccncc4)n3C)cc2)cc1`?
NSD2 HMT inh: -6; Casp6 inh: -3; DNMT1 block: 0; HCV NS3 hel inh: 36*; NS3 helicase cf: -3; FID counter trip: -7

What do the screens show for `Cc1ccc(S(=O)(=O)N(C)C[C@@H]2Oc3ncc(Br)cc3C(=O)N([C@@H](C)CO)C[C@H]2C)cc1`?
Casp6 inh: 0

How did CCC(=O)N1CC2(C1)CN(Cc1cccc(OC)c1)[C@@H](CO)c1[nH]c3cc(OC)ccc3c12 do in these assays?
Casp6 inh: 2

How did C/C=C/c1ccc2c(c1)O[C@H](CN(C)C(=O)C1CCOCC1)[C@@H](C)CN([C@@H](C)CO)S2(=O)=O do in these assays?
Casp6 inh: 1

What do the screens show for `O=C(O)c1ccccc1NS(=O)(=O)c1ccc(N/N=C/c2cccc(O)c2O)c([N+](=O)[O-])c1`?
NSD2 HMT inh: 29; Casp6 inh: 60*; DNMT1 block: 11

What do the screens show for `C[C@@H]1CCCCO[C@H](CN(C)CC2CCCCC2)[C@H](C)CN([C@H](C)CO)C(=O)c2cc(NC(=O)Nc3ccccc3)ccc2O1`?
Casp6 inh: 1

What do the screens show for `Cc1c(CN(C)C)c2c(n1C)C(=O)c1ccc(Br)cc1-2`?
NSD2 HMT inh: 14; DNMT1 block: 4; HCV NS3 hel inh: 1

What do the screens show for `CO[C@H]1CN(C)C(=O)c2ccc(NC(=O)Nc3cc(F)ccc3F)cc2OC[C@@H](C)NC[C@H]1C`?
Casp6 inh: 2

How did Oc1ccc(N=Nc2ccccc2C(F)(F)F)c2cccnc12 do in these assays?
NSD2 HMT inh: 0; Casp6 inh: 0; DNMT1 block: 6; HCV NS3 hel inh: 49*; NS3 helicase cf: 0; FID counter trip: 3

Results for COP(=O)(OC)c1ccc(NCc2cc(O)ccc2O)cc1 ?
NSD2 HMT inh: 26; Casp6 inh: 53*; DNMT1 block: 1

Results for Cc1ccc(-c2cc(C(=O)O)c3cc(Br)ccc3n2)s1 ?
NSD2 HMT inh: -1; Casp6 inh: -4; DNMT1 block: -3; HCV NS3 hel inh: 38*; NS3 helicase cf: 37*; FID counter trip: -6

What do the screens show for `COc1cccc(-c2ccc3c(c2)O[C@H](CN(C)C(=O)C2CCOCC2)[C@H](C)CN([C@@H](C)CO)S3(=O)=O)c1`?
Casp6 inh: 3

Results for CCOc1ccccc1OCCC(=O)NNC(=O)Cn1nc(C)cc1C ?
NSD2 HMT inh: 4; Casp6 inh: 46*; DNMT1 block: 4

Results for Cc1cc(Cl)ccc1OCCCC(=O)N1CCCCC1 ?
NSD2 HMT inh: -3; DNMT1 block: -3; HCV NS3 hel inh: -5

Results for Nc1nc(-c2ccco2)cs1 ?
NSD2 HMT inh: 1; DNMT1 block: -4; HCV NS3 hel inh: 37*; NS3 helicase cf: -14; FID counter trip: -1

Results for CC(CC(=O)Nc1ccc2c(c1)c(=O)n(C)n2-c1cccs1)c1ccccc1 (stereo not drawn) ?
NSD2 HMT inh: -4; Casp6 inh: 37*; DNMT1 block: 0

Results for NC(=S)N/N=C/c1c(O)ccc2ccccc12 ?
NSD2 HMT inh: -4; Casp6 inh: -5; DNMT1 block: 2; HCV NS3 hel inh: 57*; NS3 helicase cf: 7; FID counter trip: -1

How did Cc1nn(CC(=O)NCCc2cccs2)c(=O)c2nn(-c3ccccc3)c(C)c12 do in these assays?
NSD2 HMT inh: 0; Casp6 inh: 1; DNMT1 block: 0; HCV NS3 hel inh: 49*; NS3 helicase cf: -10; FID counter trip: -25

Results for CN1c2ccc(-c3cccc(F)c3)cc2[C@H]2[C@H](CCN2C(=O)C2CC2)[C@@H]1CO ?
Casp6 inh: 1

What do the screens show for `CCC(=O)Nc1ccc2c(c1)C(=O)N(C)[C@@H]1CC[C@@H](CC(=O)NCCc3ccccc3)O[C@@H]1CO2`?
Casp6 inh: 3

Results for CCn1c(SCC(=O)c2ccc3c(c2)OCCO3)nnc1-c1ccco1 ?
NSD2 HMT inh: -1; DNMT1 block: -3; HCV NS3 hel inh: 48*; NS3 helicase cf: -7; FID counter trip: -21

Compound activity: PubChem, several laboratories
